GAA850 FXN act = FXN promoter activators, primary screen, cell-based, luciferase luminescence, HEK293 lucGAA850; HEK293 lucGAA850 FXN promoter luciferase reporter, 24 h; percent of 10 µM SAHA response; activation, % at 6 µM; hit rate 0.56% among 360,000;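 active means activation above the average of all compounds screened plus 3 SD, cutoff fixed separately per campaign, cut at about 7.5% in these data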;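 further: 0% = DMSO wells and 100% = 10 µM SAHA wells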
Lipid droplet = inhibitors of hepatocyte lipid droplet formation, primary screen, imaging, high-throughput imaging, BODIPY stain | inhibition, % at 6.5 µM | AML12 mouse hepatocytes, oleate lipid droplets | hit rate 0.4% among 240,000;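 active means lipid droplet intensity inhibited by at least 50%, with more than 500 cells counted; inconclusive means wells with under 300 cells, treated as cytotoxic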
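Assay system: AML12 hepatocytes (mouse); Probe or stimulus: oleic acid at 100 µM to induce lipid droplet formation; Dosing: compound at 6.5 µM only; Schedule: compound with oleate, overnight; Detection: fluorescence imaging, 20x objective, two fields per well; Measure: % inhibition of lipid droplet signal.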
proCasp3 act = activators of human procaspase-3 D3A mutant, primary screen, biochemical, absorbance, PC-3 D3A mutant, single concentration; hit rate 0.11% among 330,000; activation, % at 8.5 µM; recombinant procaspase-3 D3A, Ac-DEVD-pNA absorbance 405 nm; Caspase-3 (Homo sapiens), P42574;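 active means activation above the mean of all tested compounds plus 3 SD, cut at about 21% in these data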;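 further: 0% = DMSO alone and 100% = DMSO wells spiked with extra 5 µM PC-3 D3A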
Target sequence (P42574 whole entry D9A/D28A/D175A): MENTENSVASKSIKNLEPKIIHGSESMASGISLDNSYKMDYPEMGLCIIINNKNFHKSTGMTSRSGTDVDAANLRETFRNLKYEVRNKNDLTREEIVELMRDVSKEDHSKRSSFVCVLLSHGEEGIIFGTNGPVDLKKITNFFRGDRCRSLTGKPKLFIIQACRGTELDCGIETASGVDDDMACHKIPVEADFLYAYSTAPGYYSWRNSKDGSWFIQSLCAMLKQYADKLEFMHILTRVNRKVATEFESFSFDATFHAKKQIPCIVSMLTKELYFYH
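Assay system: Autoprocessing-dead procaspase-3 D3A mutant enzyme; also added: Ac-DEVD-pNA; doses: one concentration, 8.5 µM nominal, 0.8% DMSO; times: 1 h compound preincubation, 2 h substrate hydrolysis at 25 °C; technique: 405 nm absorbance of p-nitroaniline, reads at 0 and 120 min; measure: % activation between DMSO and enzyme-spiked controls; repeats: single replicate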
p-CIP stab down = p/CIP-EGFP fusion destabilizers, primary screen, fluorescence, F442A cells | 16 h | decrease of EGFP signal, % at 10 µM | hit rate 0.01% among 290,000 | AID 1984, 2009;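 active means EGFP signal decrease of at least 30% at 10 µM or well 3 SD below plate mean, unless failing retest; inactive means the rest, including hits failing retest or dose response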
proCasp7 act = procaspase-7 activators, primary screen, counter-screen for procaspase-3 activator project, biochemical, absorbance, HTS, human; hit rate 0.093% among 330,000; recombinant procaspase-7, Ac-DEVD-pNA absorbance 405 nm; D23A/D198A/D206A triple mutant, cannot self-cleave; scale: DMSO 0, 5 µM enzyme 100; Caspase-7 (Homo sapiens), P55210; activation, % at 8.5 µM;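 active means percent activation above the screen-wide mean plus 3 SD, cut at about 25% in these data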
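Assay system: Uncleavable procaspase-7 mutant enzyme | Input: 2 µM procaspase-7 mutant as dispensed | Timing: 1 h compound preincubation, 2 h substrate cleavage, 25 °C | Repeats: One well per compound | Control set: DMSO wells as 0%, DMSO with 5 µM added PC-7 as 100% | Technique: Epi-absorbance of released pNA at 405 nm, two timepoints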
Rce1 inh = yeast Rce1p protease inhibitors, primary screen, biochemical, fluorescence, cell-free homogeneous; CAAX prenyl protease 2 (Saccharomyces cerevisiae (strain ATCC 204508 / S288c)), Q03530; yeast membranes, quenched prenylated peptide cleavage fluorescence; calls only; hit rate 0.27% among 290,000;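 active means fall in fluorescence gain of 50% or more versus controls, with final raw signal at or below 3038400; inconclusive means same 50% fall but final raw signal above 3038400; inactive means fall in fluorescence gain under 50%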;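 further: plate controls were neutral control wells for no effect and wells lacking membranes for full effect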
Target sequence (Q03530 whole entry, looked up): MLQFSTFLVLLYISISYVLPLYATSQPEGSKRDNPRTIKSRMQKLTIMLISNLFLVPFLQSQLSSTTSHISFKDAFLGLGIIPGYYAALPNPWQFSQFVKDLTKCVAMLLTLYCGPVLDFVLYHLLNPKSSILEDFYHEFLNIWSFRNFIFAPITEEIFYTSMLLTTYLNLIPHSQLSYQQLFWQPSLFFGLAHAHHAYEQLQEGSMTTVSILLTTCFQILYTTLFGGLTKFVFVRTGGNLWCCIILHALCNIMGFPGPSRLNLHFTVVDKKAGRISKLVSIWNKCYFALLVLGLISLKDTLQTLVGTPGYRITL
GAA30 counter = GAA30 FXN promoter activators, confirmation, counter-screen for GAA850 frataxin promoter activator project, cell-based, luminescence, HEK293, lucGAA30, triplicate | shares compounds with GAA850 FXN act | HEK293 lucGAA30 FXN promoter luciferase, 24 h; DMSO = 0%, 5 µM ipriflavone = 100% | activation, % at 6 µM | hit rate 66% among 1,900 | AID 588350, 2011;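 active means mean activation above the mean of solvent-only control wells plus 3 SD, cut at about 22% in these data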;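 further: counterscreen of GAA850 promoter hits where activity marks nonselective or luminescence artifacts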
GAA850 confirm = FXN GAA850 promoter activators in reporter cells, confirmation, cell-based, luminescence, HEK293 lucGAA850, triplicate. shares compounds with GAA850 FXN act. hit rate 86% among 1,900. HEK293 lucGAA850 FXN promoter luciferase reporter, 24 h; 100% = activation by SAHA. AID 588351, 2011. activation, % at 6 µM;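 active means mean activation above a set limit taken from the primary screen, cut at about 8% in these data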;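 further: 0% = DMSO wells and 100% = 10 µM SAHA wells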
* marks the source's active call; other numbers are inactive results; i = inactive; ? = inconclusive; . = no result given. Rows were chosen to be rich in hits. Some 1.2% of all compounds tested hit in one or more screens of this group.

SMILES	GAA850 FXN act	Lipid droplet	proCasp3 act	p-CIP stab down	proCasp7 act	Rce1 inh	GAA30 counter	GAA850 confirm
CCOC(=O)c1cnc2cc3c(cn2c1=O)CCCC3	8.2*	.	1	1	5	i	98*	34*
COc1ccc(S(=O)(=O)N2CCCCC2c2cc(C(=O)Nc3ccc4c(c3)OCO4)no2)cc1 (centres undefined)	2	.	.	.	.	.	.	.
CCC(C)(C)NC(=O)C(NS(=O)(=O)c1cccs1)c1ccccc1 (centres undefined)	10*	-12	-5	-10	4	i	15	10*
COc1cc2c(cc1OC)/C(=C/C(=O)c1ccccc1F)NCC2	8.3*	-3	.	0	.	i	17	12*
CC(C)CCNC(=O)CCCn1c(=O)[nH]c2ccc(Br)cc2c1=O	2	.	-1	-12	0	i	.	.
CC1(C)CC(=O)C=C(c2ccc(COC(=O)Cc3ccccc3)cc2)C1=O	0	.	.	.	.	.	.	.
Cn1nccc1C(=O)OCC(=O)Nc1cccc(Cl)c1	1	.	3	.	-6	.	.	.
CC(C)c1ccc(NC(=O)NN2CCOCC2)cc1	8.0*	10	4	12	0	.	85*	33*
COc1ccc(-c2cc(C(F)(F)F)nc(SCC(=O)NCc3ccco3)n2)cc1OC	3	-14	-4	0	5	i	.	.
COc1ccc(N2C(=O)C3CCCN3C2c2ccc(Cl)cc2)cc1 (centres undefined)	1	.	6	-4	3	i	.	.
COc1ccc(S(=O)(=O)N2CCCCC2c2cc(C(=O)NCc3ccccc3)no2)cc1 (centres undefined)	-1	.	.	.	.	.	.	.
S=c1[nH]nc(-c2cc(-c3ccccc3)n[nH]2)n1/N=C/C(Br)=C/c1ccccc1	12*	7	-21	-17	-5	i	-42	26*
Cc1cc(C)n(CCC(=O)N2CCc3ccccc32)n1	0	-20	4	-12	6	i	.	.
CCN(CC)c1ccc2c(O)cc(=O)oc2c1	2	-9	-5	9	-6	i	.	.
O=C(N/N=C/C(Br)=C/c1ccccc1)c1ccccc1F	8.5*	7	-2	-8	-1	i	110*	42*
CCCCc1ccc(-c2ccc(Br)cc2)nc1	8.4*	20	-3	0	7	i	107*	34*
CCN1C(=O)[C@H]2[C@@H](c3ccc(-c4ccc(C(C)=O)cc4)cc3)N3CCC[C@@]3(C(=O)OC)[C@H]2C1=O	2	.	2	.	-2	i	.	.
C=CCn1c(SCC(=O)Nc2ccccc2OC)nc2c([nH]c3ccccc32)c1=O	13*	2	12	4	-1	i	18	12*
O=C(N/N=C/C(Br)=C/c1ccccc1)c1cc(-c2ccco2)[nH]n1	8.3*	0	0	-15	-8	i	4	13*
COc1ccc(S(=O)(=O)CC(O)CN2CCCC2=O)cc1 (centres undefined)	-1	.	-4	8	4	i	.	.
Cc1ccccc1NC(=O)N1CCCC(c2nc(-c3ccc(C(C)C)cc3)no2)C1 (centres undefined)	9.2*	.	1	-10	2	i	61*	28*
Cc1ccc(N2CC(C(=O)Nc3ccc4c(c3)OCO4)CC2=O)cc1C (centres undefined)	2	-2	-6	-11	-7	.	.	.
Cc1ccc(S(=O)(=O)N2CCCC2CNC(=O)C(=O)Nc2ccc(F)cc2)cc1 (centres undefined)	-2	.	-3	.	2	i	.	.
O=C(/C=C\c1ccccc1OC(=O)c1ccccc1F)c1cc2ccccc2o1	10*	10	-3	-11	-4	i	94*	29*
OC12CCCCC1C(c1ccc3c(c1)OCO3)N(Cc1ccc(F)cc1)CC2 (centres undefined)	15*	.	4	1	1	i	21	12*
SMILES	GAA850 FXN act	Lipid droplet	proCasp3 act	p-CIP stab down	proCasp7 act	Rce1 inh	GAA30 counter	GAA850 confirm
CC(C)N1CCCC(C)(C(=O)Nc2cccc(Oc3ccccc3)c2)C1 (centres undefined)	2	.	.	.	.	.	.	.
CC1(Cc2ccc(C(F)(F)F)o2)C(=O)Nc2cc(-c3ccc(F)cc3F)ccc21 (centres undefined)	9.2*	.	.	.	.	.	20	13*
COc1cc2c(cc1OC)-c1cc(NC3CCCCCCC3)nc(=O)n1CC2	8.1*	.	2	0	-2	i	15	13*
O=C(NCC1CCCO1)c1ccc(Cl)c(S(=O)(=O)N2CCOCC2)c1 (centres undefined)	0	-1	4	-17	-1	i	.	.
O=S(=O)(Nc1nc2ccccc2nc1N1CCN(c2ccccc2)CC1)c1ccc(F)cc1	8.0*	14	3	-2	-18	i	18	9.7*
CC(=O)/C=C\c1ccccc1OC(=O)c1cc2ccccc2oc1=O	4	6	-5	3	-4	i	.	.
CC(=O)c1cc2c(C)c(C(=O)c3ccccc3)oc2cc1O	8.8*	4	-9	-13	-9	i	122*	39*
CCCC(=O)Nc1nnc(SCC(=O)Nc2ccc(OCC)cc2)s1	-2	.	.	.	.	.	.	.
COc1ccccc1C(=O)C1Nc2ccccc2-c2nnc(SC)nc2O1 (centres undefined)	8.8*	-66	-5	-1	-9	.	16	5
CCOC(=O)C1=C(CSc2nc(CC)c(C)cc2C#N)OC(N)=C(C#N)C1c1ccccc1 (centres undefined)	1	12	-22	2	-4	i	.	.
CC1=NNC(=O)C1CCC(=O)N/N=C/C(Br)=C/c1ccccc1 (centres undefined)	12*	-2	2	-19	8	i	24*	5
CCCCOC(=O)Nc1ccc(N2CCCCC2)cc1	8.1*	.	-1	2	2	i	93*	31*
O=C(COC(=O)c1ccc(S(=O)(=O)N2CCCCC2)cc1)NCc1ccc(F)cc1	0	.	.	.	.	.	.	.
CCCS(=O)(=O)c1c(S(=O)(=O)CCC)c2cnccn2c1C(=O)c1ccc(OC)cc1	2	-24	-8	-5	-2	i	.	.
